# From PubChem
# PP1 counter: blocks human PP1-alpha phosphatase, a PP5 counter-screen | P62136 | 0.9% of 320,000 active | purified PP1alpha, OMFP fluorescence | inhibition, % at 6.7 µM;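 active means inhibition above the mean inhibition of all tested compounds plus 3 SD, computed separately for each screening campaign, cut at about 15% in these data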
# Target sequence (P62136 whole entry, looked up): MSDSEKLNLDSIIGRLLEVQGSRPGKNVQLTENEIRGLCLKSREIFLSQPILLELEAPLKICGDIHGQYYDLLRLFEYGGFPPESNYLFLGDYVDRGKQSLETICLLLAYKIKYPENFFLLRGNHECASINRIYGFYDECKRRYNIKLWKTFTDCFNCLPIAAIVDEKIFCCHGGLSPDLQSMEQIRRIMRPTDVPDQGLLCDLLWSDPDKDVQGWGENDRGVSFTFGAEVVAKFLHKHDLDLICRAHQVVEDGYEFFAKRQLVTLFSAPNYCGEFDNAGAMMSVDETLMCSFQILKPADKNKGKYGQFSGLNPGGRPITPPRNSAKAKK
# NadD block: blocks S. aureus nicotinate mononucleotide adenylyltransferase. purified NadD enzyme, colorimetric absorbance read-out. inhibition, % at 20 µM. 0.78% of 360,000 active; in the data active means inhibition above about 26%
# TPT1 inhibitor: C. albicans TPT1 enzyme inhibition; recombinant caTPT1, FP RNA substrate dephosphorylation; inhibition, % at 5 µM; 0.81% of 300,000 active;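 active means inhibition above the mean of all tested compounds plus 3 SD, set per screening campaign, cut at about 24% in these data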;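 further: plate controls were DMSO alone for no effect and ferristatin control at 100 nM for full effect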
# CSN deneddyl inh: CSN deneddylation inhibition | Q92905 | Purified CSN, SCF-Nedd8-OG deneddylation, fluorescence polarization | inhibition, % at 12.5 µM | 0.38% of 360,000 active | AID 651999;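 active means pattern-corrected inhibition above about 35%, with an unprinted fluorescence ratio check between 0.5 and 1.5, limit read from the data, passing the limit was not always enough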;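 further: 0% = enzyme with substrate and 100% = substrate without enzyme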
#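 Test system: Human Csn5 produced in HEK293T cells | Compound: 12.5 µM single point | Times: 90 min, room temperature | Signal: Fluorescence polarization readout | Read-out basis: % inhibition of substrate cleavage by Csn5 | Controls: no-enzyme wells high, enzyme-with-substrate wells low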
# HNF4A DNA FP: change in binding of human HNF4 alpha to DNA; HNF4a-FITC DNA binding, fluorescence polarization, 1 h; activity change, % at 10 µM; 0.3% of 360,000 active; AID 1224865; in the data active means activity change above about 30%, passing the limit was not always enough
# Rpn11 inh: inhibitors of human proteasome Rpn11. O00487. human 26S proteasome, Ub4-pepOG fluorescence polarization; 20S core pre-blocked with epoxomicin. inhibition, % at 20 µM. 0.59% of 360,000 active. AID 588493;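 active means inhibition at 20 µM, scaled to each plate's controls, above about 33%, limit read from the data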
# PP1 confirm: confirmation of human PP1 phosphatase inhibitors | shares compounds with PP1 counter | inhibition, % at 6.7 µM | AID 2358 | purified PP1alpha, OMFP substrate fluorescence | 52% of 1,900 active;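 active means mean PP1 inhibition above a set limit taken from the earlier primary screen, cut at about 15% in these data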
# PP5 counter: PP5 phosphatase inhibition, counter-screen for PP1 inhibitors | shares compounds with PP1 counter | purified PP5c, OMFP fluorescence | inhibition, % at 6.7 µM | 4% of 1,900 active | AID 2360;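 active means mean PP5 inhibition over triplicate wells above about 9.5% taken from the earlier PP1 screen, limit read from the data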
# NadD inh conf: NadD (S. aureus) inhibition, single concentration confirmation; shares compounds with NadD block; purified S. aureus NadD, colorimetric enzyme assay; inhibition, % at 20 µM; 13% of 2,000 active; in the data active means inhibition mostly above about 42%, no sharp cut-off; inactive means mostly below about 42%
# * marks the source's active call; other numbers are inactive results; / = no result given. Rows were chosen to be rich in hits. Some 2.7% of all compounds tested hit in one or more screens of this group.
SMILES,PP1 counter,NadD block,TPT1 inhibitor,CSN deneddyl inh,HNF4A DNA FP,Rpn11 inh,PP1 confirm,PP5 counter,NadD inh conf
O=c1[nH]c(C2CCCN(S(=O)(=O)c3cccc(Cl)c3)C2)nc2c1nnn2Cc1ccc2c(c1)OCCO2 (centres undefined),24*,58*,-4,15,-2,-6,11,1,57*
O=C(Nc1ccc(F)cc1)Nc1ccc(N2CCCC2)c(S(=O)(=O)Nc2ccccc2Cl)c1,24*,30*,-2,-4,6,1,10,5,28
Cc1ccc(NC(=O)c2ccc(CSc3nccc(C)n3)cc2)cc1,1,-4,-3,-6,2,0,/,/,/
C=CCn1c(O)c(C2=c3ccccc3=NC2=O)s/c1=N/c1nccs1,23*,33*,4,3,2,2,24*,1,4
COc1cccc(=O)c2c(C)n(CC(=O)c3ccccc3)c(C)c12,23*,45*,30*,7,-20,16,0,-4,25
CC(C)Oc1ccc(C(=O)Nc2ccc(N3CCCC3)cc2)cc1,13,21,8,-1,2,4,/,/,/
O=C(Nc1ccc(Cl)c(Cl)c1)Nc1ccc(N2CCCC2)c(S(=O)(=O)Nc2ccccc2Cl)c1,18*,31*,-1,-12,-1,9,14,0,36
O=C(Cc1cc(=O)[nH][nH]1)N/N=C/C=C/c1ccccc1,19*,34*,-2,1,-1,9,9,1,64*
CCOC(=O)c1c(-c2ccc(-c3ccccc3)cc2)csc1NC(=O)C1C2CCC(O2)C1C(=O)O (centres undefined),22*,38*,-2,3,4,13,15,3,57*
COc1cc(/C=C/C(=O)O)cc(OC)c1,-2,-7,-2,-1,-3,-10,/,/,/
C[C@H](NC(=O)C[C@@H]1CC[C@H]2[C@@H](COC[C@H](O)CN2Cc2ccc(C(F)(F)F)cc2)O1)c1ccccc1,/,/,/,-7,0,/,/,/,/
Cc1nc2ccc(C(=O)N3CCN(c4ccccc4)CC3)cn2c1N(C)C(=O)CCc1ccccc1,/,4,/,-6,5,1,/,/,/
Cc1ccc(C)c(S(=O)(=O)N2CCC(c3nc4c(nnn4Cc4ccc5c(c4)OCCO5)c(=O)[nH]3)CC2)c1,24*,46*,1,-3,2,3,22*,0,10
O=C(Cc1ccc(NC(=O)C2CCN(C(=O)C3CC3)CC2)cc1)Nc1cccc(C(=O)N2CCCC2)c1,/,1,/,-2,1,-8,/,/,/
O=C(CSc1nccc(=O)[nH]1)Nc1ccc2ccccc2c1,/,-3,/,-3,3,4,/,/,/
Clc1ccc(C2=Nn3c(nnc3-c3cc(-c4ccccc4)n[nH]3)SC2)cc1,23*,45*,-2,0,1,20,16*,-1,30
NC(=O)CC(c1ccccc1)c1ccc2c(c1)OCO2 (centres undefined),/,-4,/,2,3,-3,/,/,/
CC(C)c1ccc(NC(=O)Nc2cc3sccc3n2C)cc1,18*,42*,6,7,6,8,2,-6,27
Cc1cccc(CNC(=O)c2sc(=O)n(Cc3ccc(S(C)(=O)=O)cc3)c2C)c1,/,2,/,1,-3,4,/,/,/
Nc1cc(Cl)cc2c1-c1ccc(Cl)cc1C2,/,-2,/,2,2,7,/,/,/
Cc1ccc(C(=O)Nc2nc(-c3ccccn3)cs2)cc1S(=O)(=O)N1CCOCC1,31*,31*,/,-4,4,/,35*,-1,22
Cc1ccc(NC(=O)COC(=O)c2ccc3c(c2)NC(=O)C2CCCN32)cc1 (centres undefined),19*,38*,12,6,6,8,11,5,32
COc1ccc(-c2csc(/C(C#N)=C\c3cccc([N+](=O)[O-])c3)n2)cc1,1,/,-2,/,/,/,/,/,/
S=C1NCN(Cc2ccco2)CN1,-3,-5,2,3,2,-7,/,/,/
O=C(O)Cc1ccc2c(c1)Cc1cccnc1O2,/,-2,/,4,5,-4,/,/,/
SMILES,PP1 counter,NadD block,TPT1 inhibitor,CSN deneddyl inh,HNF4A DNA FP,Rpn11 inh,PP1 confirm,PP5 counter,NadD inh conf
O=C(Nc1cc([N+](=O)[O-])ccc1O)c1cccc(C(=O)Nc2cc([N+](=O)[O-])ccc2O)c1,-5,48*,-4,7,-3,-6,/,/,-3
Cc1ccc(C(=O)N/C(N)=N/c2nc3ccccc3o2)cc1,-3,-4,-1,1,1,-3,/,/,/
Nc1[nH]c(C(=O)c2ccccc2)c(-c2ccc(Cl)cc2)c1C(=O)NCc1ccccc1,/,9,/,-4,2,/,/,/,/
O=c1cc(-c2ccc(O)c(-c3c(O)cc(O)c4c(=O)cc(-c5ccc(O)cc5)oc34)c2)oc2cc(O)cc(O)c12,31*,77*,-1,-1,-5,14,21*,-2,66*
O=C(COc1ccc(/C=N/NC(=O)c2ccc(O)cc2)cc1)Nc1cccc([N+](=O)[O-])c1,27*,28*,0,59*,-6,15,26*,-2,33
O=C(N/N=C/c1ccoc1)c1ccccc1F,-1,3,0,6,-2,-2,/,/,/
O=C(NCc1cccs1)c1cc(-c2ccccc2)nc2ccccc12,4,0,-1,-6,-2,0,/,/,/
C=C(C)CN(CC)c1nc(N)c2c(N)nc3c(c2c1C#N)CC(=O)N3C12CC3CC(CC(C3)C1)C2,19*,35*,-5,19,7,3,15,7,15
CCn1c(SCC(=O)Nc2oc(-c3ccccc3)c(-c3ccccc3)c2C#N)nnc1-c1ccco1,18*,29*,-5,4,0,11,10,-1,44
CC(=O)Nc1ccc(NC(=O)CSc2nnc(NC(=O)C3CC(=O)N(c4ccccc4)C3)s2)cc1 (centres undefined),-1,2,-1,4,-3,-4,/,/,/
Clc1ccc(C(Cn2ccnc2)OCc2c(Cl)cccc2Cl)c(Cl)c1 (centres undefined),26*,33*,0,-9,1,8,18*,-3,21
